A selection: hits, their analogues and other compounds. The true share with any hit is near 3%.
SENP8 block-1: inhibitors of human SENP8 protease. Q96LD8. recombinant SENP8, Nedd8 substrate fluorescence. inhibition, % at 20 µM. 360,000 compounds, 0.64% hits. AID 602440; in the data active = inhibition mostly above about 40%, no sharp cut-off; inactive = mostly below about 27%
Apaf1 inhib: blocks human Apaf-1 apoptosome activity | inhibition, % at 20 µM | reconstituted apoptosome caspase-3 activity, DEVD-Rh110 fluorescence | O14727 | 330,000 compounds, 0.71% hits; active = inhibition of at least 40% at 20 µM;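 also: plate controls were DMSO wells for no effect and DEVD-CHO caspase inhibitor wells for full effect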
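Material: reconstituted apoptosome with Apaf-1, cytochrome c, caspase-9, procaspase-3, dATP; medium: pH 7.5 Hepes buffer with CHAPS, BSA, DTT; also added: cytochrome c and DEVD-Rh110 substrate; timing: 30 min plus 50 min, RT; signal: Rh110 fluorescence intensity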
SENP7 inh: blocks the human protease SENP7; Q9BQF6; recombinant SENP7, Z-RLRGG-aminoluciferin luminescence, 40 min; inhibition, % at 5 µM; 330,000 compounds, 1.5% hits; AID 434973;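 active = inhibition above about 50% at the single test dose, limit read from the data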;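 also: plate controls were DMSO with enzyme for no effect and no enzyme buffer wells for full effect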
Target sequence (Q9BQF6 706-1050 limits assumed): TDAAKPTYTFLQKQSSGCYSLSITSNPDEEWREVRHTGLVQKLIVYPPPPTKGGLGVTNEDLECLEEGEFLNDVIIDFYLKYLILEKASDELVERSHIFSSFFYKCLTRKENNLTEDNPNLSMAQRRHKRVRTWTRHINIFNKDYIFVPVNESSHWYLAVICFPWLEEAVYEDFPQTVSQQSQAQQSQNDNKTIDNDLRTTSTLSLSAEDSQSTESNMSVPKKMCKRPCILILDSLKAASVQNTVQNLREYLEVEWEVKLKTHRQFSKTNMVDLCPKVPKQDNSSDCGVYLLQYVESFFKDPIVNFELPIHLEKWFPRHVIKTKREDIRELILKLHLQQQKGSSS
UBC13 inh: blocks human UBC13 polyubiquitin chain formation; P61088; TR-FRET; inhibition, % at 20 µM; 330,000 compounds, 0.47% hits; in the data active = inhibition above about 45%, passing the limit was not always enough
Target sequence (P61088 whole entry, looked up): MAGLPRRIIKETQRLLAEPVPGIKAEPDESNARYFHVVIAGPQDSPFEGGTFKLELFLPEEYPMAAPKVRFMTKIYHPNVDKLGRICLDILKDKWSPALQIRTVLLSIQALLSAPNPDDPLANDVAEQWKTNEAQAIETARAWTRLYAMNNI
SENP6 block: blocks the human protease SENP6; Recombinant SENP6 catalytic domain, aminoluciferin luminescence; 330,000 compounds, 1.8% hits; Q9GZR1; inhibition, % at 10 µM; AID 2599;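 active = inhibition above about 50% at the single tested dose, limit read from the data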;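 also: plate controls were DMSO wells with enzyme for no effect and DMSO wells lacking enzyme for full effect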
SENP8 block-2: inhibitors of human SENP8 protease | purified SENP8, Z-RLRGG-aminoluciferin cleavage, luminescence | inhibition, % at 10 µM | 330,000 compounds, 1.2% hits | AID 2540; in the data active = inhibition above about 50%
SENP8 conf: confirmation of human SENP8 protease inhibitors | Recombinant SENP8, Z-RLRGG-aminoluciferin luminescence, 60 min | AID 488912 | 6,200 compounds, 40% hits | shares compounds with SENP7 inh | inhibition, % at 12.5 µM;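 active = mean inhibition across replicates above about 50%, limit read from the data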
SENP6 confirm: confirmation of human SENP6 protease inhibitors | AID 488915 | recombinant SENP6, Z-RLRGG-aminoluciferin luminescence | 6,200 compounds, 58% hits | inhibition, % at 12.5 µM | shares compounds with SENP7 inh
SENP7 confirm: confirmation of human SENP7 protease inhibitors. recombinant SENP7, Z-RLRGG-aminoluciferin luminescence, 40 min. inhibition, % at 12.5 µM. shares compounds with SENP7 inh. 6,200 compounds, 69% hits
Casp3 select: inhibits human caspase-3 in SENP selectivity test | shares compounds with SENP7 inh | purified caspase-3, Z-DEVD-aminoluciferin luminescence, 60 min | inhibition, % at 12.5 µM | 6,200 compounds, 60% hits | AID 488918;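 active = mean inhibition above about 50%, limit read from the data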;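 also: plate controls were enzyme with DMSO for no effect and wells without caspase-3 for full effect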
Luc interf: interferes with luciferase luminescence in SENP counter-screen; Pre-incubated SENP8/Z-RLRGG-aminoluciferin, luciferase luminescence interference; AID 488919; inhibition, % at 12.5 µM; shares compounds with SENP7 inh; 6,200 compounds, 39% hits;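 active = mean inhibition above about 50% when retested at one dose, limit read from the data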;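 also: plate controls were DMSO wells with completed reaction for no effect and substrate without enzyme for full effect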
* hit, by the source's call; i = inactive; nt = no result shown.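 The calls were made as follows, unless noted: active = mean inhibition above about 50% in the one-dose retest (limit read from the data); inactive = the rest.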

SMILES | SENP8 block-1 | Apaf1 inhib | SENP7 inh | UBC13 inh | SENP6 block | SENP8 block-2 | SENP8 conf | SENP6 confirm | SENP7 confirm | Casp3 select | Luc interf
N#CCCC1(CCC#N)c2ccccc2C(=O)c2ccccc21 | 5 | nt | nt | nt | nt | nt | nt | nt | nt | nt | nt
O=C(NCCc1ccccc1)c1ccc2c(c1)OCCCO2 | 6 | 2 | 83* | 6 | 85* | 78* | 86* | 86* | 98* | 93* | 85*
N#C/C(=C(/O)c1ccc(-c2cccc([N+](=O)[O-])c2)o1)c1nc2ccccc2s1 | -23 | 15 | 25 | -18 | 97* | 93* | 13 | 26 | 18 | 4 | 9
N#Cc1c(/N=C/c2cccnc2)sc2c1CCCC2 | 32 | 14 | -10 | 3 | 55* | 35 | 57* | 56* | 67* | 28 | 56*
CC(C)(C)c1cc(NC(=O)c2ccco2)no1 | 9 | 6 | 71* | -4 | 67* | 32 | 53* | 57* | 86* | 83* | 56*
COc1ccc(-c2cc(=O)[nH]c(=O)[nH]2)cc1 | -4 | -8 | -1 | 0 | -4 | 2 | nt | nt | nt | nt | nt
Cc1ccnc(N2C(=O)c3ccccc3C2Nc2cccc(C)c2C)c1 (centres undefined) | 5 | 8 | -5 | 5 | -6 | 3 | nt | nt | nt | nt | nt
Cc1ccc(NC(=O)c2cc3ccccc3o2)nc1 | -67 | 8 | 65* | -5 | 63* | 40 | 58* | 58* | 87* | 74* | 67*
Fc1cc(F)c2nc(N3CCCCC3)sc2c1 | 10 | -1 | 75* | 5 | 36 | 61* | 11 | 75* | 95* | 72* | 20
Cc1ccnc(NC(=O)CCC(=O)N(CC(=O)NC(C)(C)C)c2ccc3c(c2)OCCO3)c1 | 17 | 2 | 4 | 1 | -3 | -4 | nt | nt | nt | nt | nt
O=C(Nc1ccc(N2CCCCC2)cc1)C(Cl)c1ccccc1 (centres undefined) | 12 | 10 | 54* | -16 | 61* | 34 | 14 | 15 | 15 | 28 | 26
COC(=O)c1sc(NC(=O)c2ccco2)nc1C | -28 | -11 | 28 | 6 | 39 | 22 | nt | nt | nt | nt | nt
O=C1/C(=C/c2cccs2)Sc2ccccc21 | -213 | 6 | 93* | -28 | 86* | 81* | 3 | 41 | 58* | 39 | 26
c1csc(-c2cnc3ccccc3n2)c1 | -282 | 2 | 59* | 33 | 67* | 31 | 12 | 54* | 83* | 58* | 11
COc1ccccc1/C=C1\SC(=S)N(CCC(=O)Nc2ccc(C(=O)O)c(O)c2)C1=O | 20 | 15 | 8 | -13 | 72* | 64* | 77* | 76* | 79* | 15 | 81*
CC(C)n1c(=O)c2ccccc2n1Cc1cn(Cc2cccs2)nn1 | -367 | nt | nt | nt | nt | nt | nt | nt | nt | nt | nt
Cc1oncc1C(=O)Nc1ccc(C(F)(F)F)cc1 | -2 | 0 | 76* | 0 | 78* | 68* | 12 | 67* | 94* | 76* | 63*
CCN(C(=O)c1cc(OC)c(OC)c(OC)c1)C1CCCCC1 | 13 | nt | nt | nt | nt | nt | nt | nt | nt | nt | nt
CCn1c2ccc(F)cc2c2nnc(NN)nc21 | 25 | -11 | 5 | -9 | 5 | 3 | nt | nt | nt | nt | nt
CCc1ccc2oc(-c3cc(N=Cc4cccc(OC)c4O)ccc3O)nc2c1 | nt | 31 | 89* | -7 | 86* | 92* | 84* | 84* | 87* | 76* | 28
CCCCn1c(-c2sccc2C)n[nH]c1=S | -75 | 6 | -6 | -1 | 5 | -6 | nt | nt | nt | nt | nt
Cc1occc1C(=O)Nc1cccc(/C=C/C(=O)O)c1 | 20 | -5 | 11 | -1 | 29 | -4 | nt | nt | nt | nt | nt
COc1ccc(-c2cn3cc(C)ccc3n2)cc1Br | -366 | 7 | 86* | -4 | 91* | 82* | 38 | 87* | 99* | 86* | 26
Cc1nnsc1C(=O)N/N=C/c1ccc(OC(F)(F)F)cc1 | -9 | -2 | 55* | -11 | -21 | 4 | 16 | 17 | 28 | 24 | 11
CC(=O)Nc1ccc(/C=C/c2noc(-c3ccccc3O)n2)cc1 | -237 | 15 | 59* | 4 | -36 | -7 | 4 | 2 | 1 | 0 | 2
SMILES | SENP8 block-1 | Apaf1 inhib | SENP7 inh | UBC13 inh | SENP6 block | SENP8 block-2 | SENP8 conf | SENP6 confirm | SENP7 confirm | Casp3 select | Luc interf
COC(=O)[C@H](Cc1c[nH]c2ccccc12)NC(=O)Nc1ccccc1OC | 19 | -4 | -2 | -3 | -35 | -9 | nt | nt | nt | nt | nt
CCOC(=O)c1cccc(NC(=O)CCS(=O)(=O)c2cccc3nsnc23)c1 | 28 | 14 | -8 | -4 | -8 | -11 | nt | nt | nt | nt | nt
Cc1ccc(-n2ncc3c(SCC(N)=O)ncnc32)cc1C | -116 | 4 | 29 | 2 | 44 | 57* | -26 | -15 | 0 | 7 | -6
Cc1ccc(Nc2nc3nonc3[nH]c2=O)cc1C | 7 | 18 | 39 | -19 | 70* | 48 | 65* | 62* | 80* | 64* | 72*
CC[N+]1(C)CCC(=C2c3ccccc3CC(=O)c3sccc32)CC1 (centres undefined) | 20 | -11 | 3 | 0 | -1 | -2 | nt | nt | nt | nt | nt
CN=c1scc(-c2ccccc2F)n1/N=C/c1ccc[nH]1 | -13 | 11 | 0 | -18 | -16 | 91* | 98* | 100* | 103* | 96* | 97*
CN1C(=O)[C@@](O)(c2cn(C)c3ccccc23)c2cc(F)ccc21 | 29 | nt | nt | nt | nt | nt | nt | nt | nt | nt | nt
Cc1c(N)cccc1N | 20 | 2 | 4 | -3 | 6 | 14 | nt | nt | nt | nt | nt
COc1ccccc1-n1nnnc1SCC(=O)NCC1(N2CCCCC2)CCCCC1 | 14 | nt | nt | nt | nt | nt | nt | nt | nt | nt | nt
CCOC(=O)c1csc(Nc2nc3ccc(F)cc3s2)n1 | -5 | 20 | 3 | -11 | 58* | -18 | 1 | -2 | 12 | 6 | 2
Oc1ccc(-c2cnc3ccccc3n2)cc1 | -316 | -13 | 71* | 5 | 90* | 84* | 82* | 82* | 97* | 87* | 86*
